Tests used:
Plasmodium falciparum [1] = experiment: Antiparasitic activity against Plasmodium falciparum FCR-3
Mus musculus [2] = experiment: In vivo antimalarial activity against Plasmodium berghei NK 65 in mice (Mus musculus) at 50 mg/kg/day; type: functional
In short: (§1)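 Male ICR mice, 5 weeks old, 22-25 g, five per group. Infected iv (tail vein) with 1 × 10⁶ P. berghei NK 65 parasitized erythrocytes in 0.2 mL 0.9% NaCl. Compound in DMSO given ip once daily on days 0-3, first dose 2 h after inoculation. Controls were DMSO-dosed. Day-4 parasitemia counted on Giemsa tail-blood smears (1 × 10⁴ RBCs). Percent suppression relative to controls, mean of five mice.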

FM3A [3] = experiment: In vitro cytotoxicity in mouse mammary tumor FM3A cells; type: functional, cell-based
FM3A [4] = experiment: Selectivity index as EC50 FM3A /EC50 Plasmodium falciparum; type: functional
Mus musculus [5] = experiment: In vivo antimalarial activity against Plasmodium berghei NK 65 in mice (Mus musculus) at 20 mg/kg/day; type: functional
In short: as §1

FM3A [6] = experiment: In vitro cytotoxicity in mouse mammary tumor FM3A cells; Nontoxic at a 1*10^-4 M concentration.; type: functional, cell-based
Plasmodium falciparum [7] = experiment: In vitro antimalarial activity against chloroquine-sensitive Plasmodium falciparum FCR3; Not toxic at 100uM; type: functional, organism-based

Compound	EC50 (Plasmodium falciparum [1]) [nM]	Growth inhibition (Mus musculus [2]) [%]	EC50 (FM3A [3]) [nM]	Selectivity (FM3A [4])	Growth inhibition (Mus musculus [5]) [%]	EC50 (FM3A [6])	EC50 (Plasmodium falciparum [7])
CCC(CC)C1OOC2CCCC(c3ccccc3)(OO1)O2 (stereo not given)	510	18	33000	65	15	–	–
Fc1ccc(C2OOC3CCCC(c4ccccc4)(OO2)O3)cc1 (stereo not given)	2800	–	17000	6	–	–	–
COc1ccc(C2OOC(c3ccc(OC)cc3)OO2)cc1 (stereo not given)	790	–	–	>127	–	Not toxic	–
Fc1ccc(C2OOC3CCCC(c4ccc(F)cc4)(OO2)O3)cc1 (stereo not given)	1900	–	9000	5	–	–	–
CC(C)(C)C1OOC2CCCC(c3ccccc3)(OO1)O2 (stereo not given)	17000	–	26000	2	–	–	–
Fc1ccc(C23CCCC(OOC(c4ccccc4)OO2)O3)cc1 (stereo not given)	2900	–	8100	4	–	–	–
Fc1ccc(C23CCCC(OOC(C4CCCCC4)OO2)O3)cc1 (stereo not given)	150	–	2500	17	–	–	–
FC(F)(F)c1ccccc1C1OOC(c2ccccc2C(F)(F)F)OO1 (stereo not given)	600	–	3000	5	–	–	–
c1ccc(C23CCCC(OOC(C4CCCCC4)OO2)O3)cc1 (stereo not given)	210	15	10000	48	0	–	–
CCCCCCC[C@H]1OO[C@H](CCCCCCC)OO1	1500	–	–	>67	–	Not toxic	–
O=C(CCC[C@H]1OO[C@H](CCCC(=O)c2ccccc2)OO1)c1ccccc1	400	40	–	>250	30	Not toxic	–
CCCCCCCC1OOC2CCCC(c3ccccc3)(OO1)O2 (stereo not given)	1500	–	12000	–	–	–	–
c1ccc([C@H]2OO[C@H](c3ccccc3)OO2)cc1	1100	50	–	>91	6	Not toxic	–
O=C(CCC[C@H]1OO[C@H](CCCC(=O)c2ccc(F)cc2)OO1)c1ccc(F)cc1	510	30	–	>169	0	Not toxic	–
FC(F)(F)c1ccc(C2OOC(c3ccc(C(F)(F)F)cc3)OO2)cc1 (stereo not given)	–	–	–	–	–	Not toxic	Not toxic
C1CCC([C@H]2OO[C@H](C3CCCCC3)OO2)CC1	200	96	11000	55	50	–	–
O=C(CCCC1OOC2CCCC(c3ccccc3)(OO1)O2)c1ccccc1 (stereo not given)	1300	–	–	>77	–	Not toxic	–
Fc1ccc(C2OOC(c3ccc(F)cc3)OO2)cc1 (stereo not given)	500	90	–	>200	50	Not toxic	–
COc1ccc(C(=O)CCCC2OOC3CCCC(c4ccc(OC)cc4)(OO2)O3)cc1 (stereo not given)	930	–	18000	19	–	–	–
C[C@@H]1CC[C@H]2[C@@H](C)C(=O)O[C@@H]3O[C@@]4(C)CC[C@@H]1[C@]32OO4 [ARTEMISININ]	7.8	100	10000	–	93	–	–
O=C(CCC[C@H]1OO[C@@H](CCCC(=O)c2ccccc2)OO1)c1ccccc1	12000	–	–	>8	–	Not toxic	–
O=C(CCCC1OOC2CCCC(c3ccc(F)cc3)(OO1)O2)c1ccc(F)cc1 (stereo not given)	710	0	–	>141	0	Not toxic	–
COc1ccc(C(=O)CCC[C@H]2OO[C@H](CCCC(=O)c3ccc(OC)cc3)OO2)cc1	20000	–	–	>5	–	Not toxic	–
c1ccc(C2OOC3CCCC(c4ccccc4)(OO2)O3)cc1 (stereo not given)	1400	–	50000	36	–	–	–
c1ccc(C[C@H]2OO[C@H](Cc3ccccc3)OO2)cc1	14000	–	–	>7	–	Not toxic	–
